The nature of data set [1]: Toxicity against golden Syrian hamster peritoneal macrophages. Conditions: macrophage. The format is cell-based, Mesocricetus auratus.
Data set [2] relates to Leishmania donovani. The data set is described as follows: Antileishmanial activity against Leishmania donovani MHOM/IN/1983/AG83 promastigotes infected BALB/c mouse assessed as liver weight at 12.5 mg/kg, ip administered two times per week for 4 weeks. The format is functional. Conditions: route intraperitoneal. The gist of the method: (§1)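 BALB/c mice (4-6 weeks) were infected iv with 2 × 10^7 freshly transformed promastigotes. One month later, groups were dosed ip in 0.2% Tween 80 in PBS (0.02 M), twice weekly for one month (8 doses); controls got vehicle only. Mice were killed one month post-treatment and spleen and liver were weighed. Parasite load came from Giemsa impression smears as organ weight (mg) × amastigotes per cell nucleus × 2 × 10^5. Values are mean ± S.E. of 5 mice; unpaired t-test.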

Data set [3] concerns Leishmania donovani. Put plainly: Antileishmanial activity against Leishmania donovani MHOM/IN/1983/AG83 amastigotes by Giemsa staining. The format is functional, organism-based. The gist of the method: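 Peritoneal macrophages from thioglycolate-elicited exudate (~2×10^6/ml), adhered overnight on coverslips in RPMI-1640 + 10% FBS at 37 °C, 5% CO2. Infected 6 h with stationary-phase AG83 promastigotes (2×10^7/ml), washed, then exposed 24 h to 0.5, 1, 3, 5, 10 compound. Methanol-fixed, Giemsa-stained; amastigotes per 200 macrophages counted against untreated controls.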

Data set [4] relates to Leishmania donovani. The data set is described as follows: Antileishmanial activity against Leishmania donovani MHOM/IN/1983/AG83 promastigotes after 4 hrs by MTT assay. The format is functional, organism-based. The settings on record: MHOM/IN/1983/AG83, 4 h. In short, it runs like this:
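AG83 promastigotes kept at 22 °C in M199 + 10% FBS. Log-phase cells (2×10^6/ml) exposed 2 h at 22 °C to 1, 3, 5, 7, 10, 15 compound; DMSO at 0.1% final. Cells washed with PBS, incubated 4 h at 22 °C with MTT (2 mg/ml). Formazan dissolved in DMSO and read at 570 nm; % lysis computed, IC50 by linear regression.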
In general terms: Tetrazolium assays rely on reduction of a dye to a coloured formazan, in cell work by metabolically active cells.

The subject of data set [5] is Leishmania donovani. Put plainly: Antileishmanial activity against Leishmania donovani MHOM/IN/1983/AG83 promastigotes infected BALB/c mouse assessed as spleen weight at 12.5 mg/kg, ip administered two times per week for 4 weeks. The format is functional. The settings on record: route intraperitoneal. In short, it runs like this: as §1
The test system of data set [6] is Leishmania donovani. The data set is described as follows: Antileishmanial activity against Leishmania donovani MHOM/IN/1983/AG83 promastigotes infected ip dosed BALB/c mouse assessed as reduction in spleen parasite burden administered two times per week for 4 weeks relative to control. The format is functional. On the set-up: scale not given: the % may be the effect or the level left. In short, it runs like this:
as §1

The test system of data set [7] is Leishmania donovani. Put plainly: Antileishmanial activity against Leishmania donovani MHOM/IN/1983/AG83 promastigotes infected ip dosed BALB/c mouse assessed as reduction in liver parasite burden administered two times per week for 4 weeks relative to control. On the set-up: scale not given: the % may be the effect or the level left. The format is functional. The gist of the method: as §1

SMILES strings stand for the structures. Converted amounts (≈) assume the structure as drawn.

We go through 8 compounds from ChEMBL document CHEMBL1153864, “Phase transfer catalyzed synthesis of bis-quinolines: antileishmanial activity in experimental visceral leishmaniasis and in vitro antibacterial evaluation” (Eur J Med Chem, 2009).

What is called IC50 is the concentration that inhibits the measured activity by half. For the compound `Cc1ccc2cccc(OCOc3cccc4ccc(C)nc34)c2n1`, the Activity is above 100 µg/mL in data set [1], 1205 mg in data set [2] and 232 mg in data set [5]. Further, the results for the IC50 in data set [3] and in data set [4] were 2.9 µg/mL (≈ 8.78 µM) and 3.4 µg/mL (≈ 10.3 µM), respectively.

On to `N=C(N)c1ccc(OCCCCCOc2ccc(C(=N)N)cc2)cc1` [PENTAMIDINE], for which the Activity in data set [1] is above 90 µg/mL. Besides, the IC50 in data set [3] stood at 2.8 µg/mL (≈ 8.22 µM); in data set [4], 2.1 µg/mL (≈ 6.17 µM).

With `O=c1ccc2cccc3c2n1CCO3` [OXAZINOQUINOLONE], in data set [1], the Activity is above 220 µg/mL. The values for the IC50 in data set [3] and in data set [4] were 14 µg/mL (≈ 74.8 µM) and 16.5 µg/mL (≈ 88.1 µM), respectively.

For the compound `Cc1ccc2cccc(OCCCCCOc3cccc4ccc(C)nc34)c2n1`, the Activity in data set [1] was above 85 µg/mL; in data set [6], 82%; in data set [2], 1020 mg; in data set [7] it was 88.5%; in data set [5], 135 mg. For the same compound, the IC50 in data set [3] is 2.4 µg/mL (≈ 6.21 µM); in data set [4], 2.8 µg/mL (≈ 7.24 µM).

Take `Cc1ccc2cccc(OCCCOc3cccc4ccc(C)nc34)c2n1`: the Activity in data set [1] is above 200 µg/mL. Also, the IC50 was found to be 10 µg/mL (≈ 27.9 µM) in data set [3] and 13.5 µg/mL (≈ 37.7 µM) in data set [4].

On to `Cc1ccc2cccc(OCCCCOc3cccc4ccc(C)nc34)c2n1`, for which the Activity in data set [1] is above 90 µg/mL; in data set [6], 73.5%; in data set [2] it was 1125 mg; in data set [7], 78%; in data set [5], 190 mg. The IC50 was 2.7 µg/mL (≈ 7.25 µM) in data set [3] and 3.2 µg/mL (≈ 8.59 µM) in data set [4].

`C[C@@H]1[C@H](O)[C@@H](C)/C=C/C=C/C=C/C=C/C=C/C=C/C=C/[C@H](O[C@@H]2O[C@H](C)[C@@H](O)[C@H](N)[C@@H]2O)C[C@@H]2O[C@](O)(C[C@@H](O)C[C@@H](O)[C@H](O)CC[C@@H](O)C[C@@H](O)CC(=O)O[C@H]1C)C[C@H](O)[C@H]2C(=O)O` [AMPHOTERICIN B]: the Activity in data set [1] is above 4 µg/mL. The concentration for half-maximal inhibition (IC50) is 0.1 µg/mL (≈ 0.108 µM) in data set [3] and 0.16 µg/mL (≈ 0.173 µM) in data set [4].

Turning to `c1cnc2c(OCOc3cccc4cccnc34)cccc2c1`, the Activity in data set [1] is above 85 µg/mL; in data set [6], 89%; in data set [2], 980 mg; in data set [7], 92%; in data set [5], 110 mg. The concentration for half-maximal inhibition (IC50) in data set [3] stood at 2.3 µg/mL (≈ 7.61 µM); in data set [4], 2.4 µg/mL (≈ 7.94 µM).
